CDK5 inh – CDK5/p35 (human) kinase inhibition; Q00535+Q15078; Recombinant CDK5/p35, ADP-Glo luminescence, 60 min; inhibition, % at 10 µM; 330,000 tested, 0.01% active;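 active = highest replicate inhibition of at least 50% and at least 75% of replicates reaching 50%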;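 also: plate controls were DMSO neutral control for no effect and GW8510 at 10 µM for full effect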
SR-BI HDL uptake – inhibitors of mouse SR-BI mediated HDL lipid uptake; inhibition, % at 12.5 µM; AID 488896; Q61009; ldlA[mSR-BI] CHO cells, DiI-HDL uptake fluorescence, 3 h; 320,000 tested, 0.96% active;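 active = mean replicate inhibition of at least 70% and a set share of replicates each scoring 70 or more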;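 also: 0% = median of neutral control wells and 100% = median of positive control wells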
Target sequence (Q61009 whole entry, looked up): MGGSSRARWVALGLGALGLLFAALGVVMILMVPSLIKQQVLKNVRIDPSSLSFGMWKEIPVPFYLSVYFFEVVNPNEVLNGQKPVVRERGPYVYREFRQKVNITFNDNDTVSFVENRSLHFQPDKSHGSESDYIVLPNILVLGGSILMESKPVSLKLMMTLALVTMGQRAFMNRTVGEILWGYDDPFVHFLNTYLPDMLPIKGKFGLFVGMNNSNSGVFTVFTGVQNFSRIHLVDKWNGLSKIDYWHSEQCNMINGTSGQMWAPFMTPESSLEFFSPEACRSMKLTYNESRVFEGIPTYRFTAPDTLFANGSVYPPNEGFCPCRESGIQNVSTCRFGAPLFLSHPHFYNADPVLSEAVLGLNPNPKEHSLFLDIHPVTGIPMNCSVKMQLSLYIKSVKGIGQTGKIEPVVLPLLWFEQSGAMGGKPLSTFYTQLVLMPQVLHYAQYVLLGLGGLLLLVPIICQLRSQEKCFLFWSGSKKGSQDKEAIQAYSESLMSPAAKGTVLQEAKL
dFosB activator – activators of mouse delta FosB homodimer. P13346. purified delta FosB, TAMRA-CDK5 oligo fluorescence polarization; percent of positive-control signal above neutral wells. activation, % at 25 µM. 340,000 tested, 0.99% active. AID 493131;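 active = mean activation above about 17%, with every replicate also reaching it, limit read from the data, passing the limit was not always enough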
SR-BI DiI-HDL act – SR-BI HDL lipid transfer activation. CHO ldlA[mSR-BI] cells, DiI-HDL uptake fluorescence, 3 h; 100 = double the neutral-control signal. activation, % at 12.5 µM. 320,000 tested, 0.096% active. AID 504775;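 active = mean replicate activation of at least 60% and every replicate at or above 60%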;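 also: 0% = median plate neutral-control signal and 100% = twice that signal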
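system = CHO ldlA[mSR-BI] cells, LDL receptor-null, SR-BI overexpressing | medium = Ham's F12 with 0.5% BSA, HEPES 25 mM, pH 7.4 | probe or stimulus = DiI-HDL 10 µg/mL | compound dosing = single-point compound dose | incubation = compound exposure 3 h, 37 °C | technique = DiI fluorescence, bottom read | read-out = cell-associated DiI fluorescence as measure of HDL uptake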
Active calls of the source: *; ? = inconclusive. In the library only some 2% were active in any assay of this set; here they are far more common.

SMILES	CDK5 inh	SR-BI HDL uptake	dFosB activator	SR-BI DiI-HDL act
COc1ccc(-c2c(C)nn3c(N4CCN(Cc5ccccc5)CC4)cc(C)nc23)cc1OC	0	77*	-3	-76
Cc1ccc(Nc2c(-c3ccccn3)nc3cc(C)ccn23)cc1	3	19	21*	-19
CC1=CCC(C(=O)O)C(C(=O)NC2CCCCC2)C1 (stereo not drawn)	1	-9	-10	9
CCN=C1S/C(=C\c2cc(Cl)c(OC)c(OC)c2)C(=O)N1CC	-2	77*	-3	-77
Cc1ccc(C)c(NC(=O)c2cc(C)nc3ccccc23)c1	0	79*	3	-79
CCCCNC(=O)C1CCC(CNc2nc(=S)[nH]c3ccccc23)CC1 (stereo not drawn)	1	-1	-3	1
Nc1nc(CSC(=S)N2CCCCC2)nc(Nc2ccccc2)n1	1	1	3	-1
Oc1ccc(/C=N/Nc2ccc(C(F)(F)F)cn2)c(O)c1	67*	2	2	-2
Cc1sc(NC(=O)c2sc3nc4c(C)cccc4cc3c2N)c(C#N)c1C	0	90*	-13	-90
O=C(O)c1ccccc1C(=O)OC1CCCC2CCCC21 (stereo not drawn)	-1	-3	5	3
Cn1nccc1C(=O)N1CCCC(Nc2ccc(F)cc2)C1 (stereo not drawn)	2	-7	-9	7
Oc1ccccc1C=NNC(=S)Nc1ccc(F)cc1	4	101*	-10	-101
COc1ccc(OC)c(CN2CCN(C(=O)c3ccc(C)c(S(=O)(=O)Nc4ccccc4OC)c3)CC2)c1	-8	77*	-1	-77
O=C(Nc1ccc(N2CCCC2)cc1)c1ccc(Cl)cc1Cl	-1	?	0	-76
Cc1ccc(CN2CCSc3ccc(C(=O)NC4CCN(Cc5ccccc5)CC4)cc32)cc1	1	70	43*	-70
CC/C(=N/NC(=O)c1ccccc1O)c1c(C)[nH]n(-c2ccccc2)c1=O	1	137*	-4	-137
C=CCN1C(=S)CC(c2ccccc2)=Nc2ccccc21	1	18	-6	-18
N#C/C(=C/c1cn(-c2ccccc2)nc1-c1cccc(OCc2ccccc2)c1)C(=O)NCCCn1ccnc1	1	-84	31*	84*
CCCCN(CC)CCNC(=O)c1cc2c(=O)[nH]c3ccccc3c2s1	1	88*	-16	-88
CCOC(=O)C1=C(C)NC(=S)NC1C (stereo not drawn)	1	-7	1	7
C[C@H](CO)N1C[C@H](C)[C@@H](CN(C)C(=O)Nc2ccccc2)Oc2c(NS(=O)(=O)c3cccs3)cccc2C1=O	0	15	1	-15
COc1ccc(CNC(=O)CN2C(=O)NC3(CCCCCCC3)C2=O)cc1	1	-7	-1	7
O=C1CC(C(F)(F)F)=NN1	-2	0	1	0
COc1ccc([N+](=O)[O-])cc1NC(=O)C(C)N(C)Cc1ccc(Br)cc1 (stereo not drawn)	1	75*	-8	-75
CCC(C)Sc1ccc([C@H]2N[C@@](CC(C)C)(C(=O)OC)[C@H]3C(=O)N(C)C(=O)[C@@H]23)cc1 (stereo partly drawn)	3	79*	-8	-79
SMILES	CDK5 inh	SR-BI HDL uptake	dFosB activator	SR-BI DiI-HDL act
Cc1ccc(C(=O)Nc2ccc(Br)c(C(F)(F)F)c2)cc1	0	72*	0	-72
CN(CC(=O)Nc1ccc(Cl)cc1)C(=O)CNC(=O)Cc1cccc2ccccc12	-1	30	-9	-30
COc1cccc(NC(=O)C(=O)c2cn(CC(=O)N3CCCC3)c3ccccc23)c1	-1	75*	-9	-75
CC1CCCN(S(=O)(=O)CCNC(=O)c2ccccc2)C1 (stereo not drawn)	-2	-19	-8	19
Cc1cc(NC(=O)c2c(F)cccc2Cl)n(-c2nc3ccccc3[nH]2)n1	2	92*	-9	-92
CC(C(=O)N1CCCC1)N(c1ccccc1)S(C)(=O)=O (stereo not drawn)	0	4	7	-4
Clc1ccc(/C=C/c2nc3ccccc3[nH]2)c(Cl)c1	5	11	8	-11
CC(C)(C)C(=O)Nc1nc2c(s1)CN(Cc1ccccc1)CC2	4	-21	4	21
Cc1ccc(OCC(=O)Nc2nnc(S(=O)(=O)N3CCC(C)CC3)s2)cc1	-2	-9	-4	9

Screens: PubChem BioAssay, Broad Institute
